Measurements published in ChEMBL document CHEMBL1154402, “Antiviral effect of orally administered (-)-beta-D-2-aminopurine dioxolane in woodchucks with chronic woodchuck hepatitis virus infection” (Antimicrob Agents Chemother, 2007).
Calls of active or inactive are those of the source. The calls are words filed in the database; no cut-off is given here.

How the values were obtained:
[1] = test system: Woodchuck hepatitis virus; assay: Antiviral activity against woodchuck hepatitis virus infected woodchucks assessed as log reduction of serum viral DNA per ml of serum after 4 weeks; format: functional
[2] = test system: Woodchuck hepatitis virus; assay: Antiviral activity against woodchuck hepatitis virus chronically infected woodchucks assessed as reduction of serum viral DNA at 1 mg/kg/day, po after 4 weeks; format: functional, organism-based
Outline: (§1)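 Chronic WHV carriers were stratified into groups of five. They were dosed orally once daily for 4 weeks at 1, 3, 10 or 30 mg/kg/day, or given liquid-diet placebo; drug was dissolved in saline and suspended in diet by syringe. Serum WHV DNA was measured weekly by triplicate dot blot (sensitivity 1.0 x 107 WHVge/ml) or triplicate real-time PCR (1.0 x 103 WHVge/ml) against pWHV8 standards. Log values were compared with pretreatment and placebo by repeated-measures ANOVA with Holm-Sidak tests.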

[3] = Terminal elimination half life in woodchuck hepatitis virus-negative woodchucks at 33.3 mg/kg, iv administered as single dose followed by dose of 33.3 mg/kg, po after 4 weeks washout period; format: ADME, organism-based; conditions: marmota monax, in vivo, read-out: beta t1/2 (converted)
Outline: (§2)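 Three WHV-negative adult woodchucks got a 33.3 mg/kg iv bolus, with one saline control. After a 4-week washout the same three got 33.3 mg/kg orally. Blood was drawn predose and at 0.25–24 h. Serum APD and DXG were measured by HPLC-UV (LOQ 0.2 µM) and analysed noncompartmentally. AUC0-∞ used the trapezoidal rule, extrapolated by Clast/λz.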

[4] = test system: Woodchuck hepatitis virus; assay: Antiviral activity against woodchuck hepatitis virus chronically infected orally dosed woodchucks assessed as reduction in serum viremia administered once daily for 4 weeks; format: functional, organism-based; outline: as §1
[5] = test system: Woodchuck hepatitis virus; assay: Antiviral activity against woodchuck hepatitis virus chronically infected woodchucks assessed as reduction of viral DNA replicative intermediates at 3 mg/kg/day, po after 4 weeks; format: functional, organism-based
Outline: (§3)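 Liver biopsies were taken by ultrasound-guided needle under ketamine/xylazine anaesthesia. Timing was 1 week before and at the end of 4 weeks of once-daily oral dosing (1–30 mg/kg/day or placebo diet; five woodchucks per group). Samples were snap-frozen and stored at –70°C. Hepatic WHV DNA replicative intermediates were quantified by Southern blot hybridization and compared with placebo.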

[6] = test system: Woodchuck hepatitis virus; assay: Antiviral activity against woodchuck hepatitis virus chronically infected woodchucks assessed as log reduction of serum viral DNA at 10 mg/kg/day, po after 4 weeks; format: functional
Outline: (§4)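 Chronic WHV-carrier adult woodchucks were stratified into groups of five and dosed orally once daily for 4 weeks (saline solution in liquid diet; diet-alone placebo). Serum WHV DNA was measured weekly by dot blot (sensitivity 1.0 x 10^7 WHVge/ml) or by triplicate real-time PCR (sensitivity 1.0 x 10^3 WHVge/ml) against pWHV8 standards. Log values were compared with week 0 and placebo by repeated-measures ANOVA with Holm-Sidak.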

[7] = test system: Woodchuck hepatitis virus; assay: Antiviral activity against woodchuck hepatitis virus chronically infected woodchucks assessed as reduction of viral DNA replicative intermediates at 10 mg/kg/day, po after 4 weeks; format: functional, organism-based; outline: as §3
[8] = Terminal elimination half life in woodchuck hepatitis virus-negative woodchucks at 33.3 mg/kg, iv administered as single dose; format: ADME, organism-based; set-up: dose 33.3 mg/kg, route intravenous; conditions: marmota monax, in vivo, read-out: beta t1/2 (converted); outline: as §2
[9] = Cmax in woodchuck hepatitis virus-negative woodchucks at 33.3 mg/kg, iv administered as single dose followed by dose of 33.3 mg/kg, po after 4 weeks washout period; format: ADME, organism-based; conditions: marmota monax, in vivo; outline: as §2
Marmota monax [10] = assay: Toxicity in woodchuck hepatitis virus chronically infected woodchuck assessed as serum sorbitol dehydrogenase level at 30 mg/kg/day, po after 4 weeks; format: organism-based; set-up: route oral; conditions: in vivo, 672 h
Outline: (§5)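 Serum ALT and SDH were measured as hepatocellular injury markers in chronic WHV carriers dosed orally once daily for 4 weeks. Blood was drawn under ketamine (50 mg/kg) and xylazine (5 mg/kg) im anaesthesia before treatment and weekly during treatment.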

[11] = Terminal elimination half life in orally dosed monkey; format: ADME, organism-based, Macaca mulatta; conditions: rhesus monkey, in vivo, po; read-out: beta t1/2 (converted)
[12] = test system: Woodchuck hepatitis virus; assay: Antiviral activity against woodchuck hepatitis virus chronically infected woodchucks assessed as log reduction of viral DNA replicative intermediates at 30 mg/kg/day, po after 4 weeks relative to control; format: functional, organism-based; outline: as §3
[13] = test system: Woodchuck hepatitis virus; assay: Antiviral activity against woodchuck hepatitis virus chronically infected woodchucks assessed as log reduction of serum viral DNA at 30 mg/kg/day, po after 4 weeks; format: functional; outline: as §4
[14] = Cmax in woodchuck hepatitis virus-negative woodchucks at 33.3 mg/kg, iv administered as single dose; format: ADME, organism-based; set-up: dose 33.3 mg/kg, route intravenous; conditions: marmota monax, in vivo; outline: as §2
Marmota monax [15] = assay: Toxicity in woodchuck hepatitis virus chronically infected woodchucks assessed as change in body weight administered once daily for 4 weeks; format: organism-based; conditions: in vivo, 672 h
Rhesus monkey [16] = assay: AUC in po dosed rhesus monkey assessed as serum 9-(beta-D-1,3-dioxolan-4-yl)guanine level; format: ADME, organism-based, Macaca mulatta, Plasma; conditions: in vivo
[17] = test system: Woodchuck hepatitis virus; assay: Antiviral activity against woodchuck hepatitis virus chronically infected in woodchucks assessed as reduction in viral surface antigen level in blood at 30 mg/kg/day, po after 4 weeks; format: functional
Outline: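 Adult woodchucks chronically infected with WHV, in groups of five, got the drug dissolved in isotonic saline and suspended in a semisynthetic liquid diet, by oral dose syringe once daily for 4 weeks. Placebo was diet alone. Serum WHsAg was measured by WHV-specific enzyme immunoassay (optical density units) before, during and after treatment up to week 16.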

Marmota monax [18] = assay: Toxicity in woodchuck hepatitis virus chronically infected woodchuck assessed as serum alanine aminotransferase level at 30 mg/kg/day, po after 4 weeks; format: organism-based; set-up: route oral; conditions: in vivo, 672 h; outline: as §5
[19] = test system: Woodchuck hepatitis virus; assay: Antiviral activity against woodchuck hepatitis virus chronically infected woodchucks assessed as reduction of viral DNA replicative intermediates at 1 mg/kg/day, po after 4 weeks; format: functional, organism-based; outline: as §3
[20] = test system: Woodchuck hepatitis virus; assay: Antiviral activity against woodchuck hepatitis virus chronically infected in woodchucks M7250 assessed as reduction in anti-WHs antibody levels at 30 mg/kg/day, po after 4 weeks; format: functional, organism-based
[21] = test system: Woodchuck hepatitis virus; assay: Antiviral activity against woodchuck hepatitis virus chronically infected in woodchucks M7236 assessed as reduction in anti-WHs antibody levels at 30 mg/kg/day, po after 4 weeks; format: functional, organism-based
[22] = AUC (0 to infinity) in woodchuck hepatitis virus-negative woodchucks at 33.3 mg/kg, iv administered as single dose; format: ADME, organism-based; set-up: time infinity, dose 33.3 mg/kg, route intravenous; conditions: marmota monax, plasma; outline: as §2
[23] = AUC (0 to infinity) in woodchuck hepatitis virus-negative woodchucks at 33.3 mg/kg, iv administered as single dose followed by dose of 33.3 mg/kg, po after 4 weeks washout period; format: ADME, organism-based; conditions: marmota monax, plasma; outline: as §2
[24] = test system: Woodchuck hepatitis virus; assay: Antiviral activity against woodchuck hepatitis virus chronically infected woodchucks assessed as log reduction of serum viral DNA at 3 mg/kg/day, po after 4 weeks; format: functional; outline: as §4
[25] = test system: Woodchuck hepatitis virus; assay: Antiviral activity against woodchuck hepatitis virus chronically infected in woodchucks assessed as reduction in anti-WHV core antigen antibody levels at 30 mg/kg/day, po after 4 weeks; format: functional, organism-based
[26] = Terminal elimination half life in orally dosed mouse; format: ADME, organism-based; conditions: in vivo, po, read-out: beta t1/2 (converted)
Duck hepatitis B virus [27] = assay: Antiviral activity against Duck hepatitis B virus infected ip dosed ducklings assessed as log reduction of serum viral DNA copies per ml of serum after 10 days
Duck hepatitis B virus [28] = assay: Antiviral activity against Duck hepatitis B virus chronically infected ducklings assessed as log reduction of serum viral DNA copies per ml of serum at 20 mg/kg, ip after 10 days; conditions: route intraperitoneal
Duck hepatitis B virus [29] = assay: Antiviral activity against Duck hepatitis B virus experimentally infected ducklings assessed as log reduction of serum viral DNA copies per ml of serum at 40 mg/kg, ip after 10 days; conditions: route intraperitoneal
[30] = test system: Woodchuck hepatitis virus; assay: Antiviral activity against woodchuck hepatitis virus infected woodchucks assessed as log reduction of serum viral DNA per ml of serum after 12 weeks; format: functional
Marmota monax [31] = assay: Terminal elimination half life in woodchuck hepatitis virus-negative woodchucks assessed as 9-(beta-D-1,3-dioxolan-4-yl)guanine at 33.3 mg/kg, iv administered as single dose; format: ADME, organism-based; set-up: dose 33.3 mg/kg, route intravenous; conditions: in vivo; outline: as §2
Marmota monax [32] = assay: AUC (0 to infinity) in woodchuck hepatitis virus -negative woodchucks assessed as 9-(beta-D-1,3-dioxolan-4-yl)guanine at 33.3 mg/kg, iv administered as single dose followed by dose of 33.3 mg/kg, po after 4 weeks washout period; format: ADME, organism-based, Plasma; conditions: in vivo, 672 h; outline: as §2
Mus musculus = assay: Terminal elimination half life in orally dosed mouse assessed as 9-(beta-D-1,3-dioxolan-4-yl)guanine; format: ADME, organism-based; conditions: in vivo, po
Rhesus monkey [33] = assay: Terminal elimination half life in orally dosed monkey assessed as 9-(beta-D-1,3-dioxolan-4-yl)guanine; format: ADME, organism-based, Macaca mulatta; conditions: in vivo, po
[34] = AUC (0 to infinity) in iv dosed mouse; format: ADME, organism-based; set-up: route intravenous, time infinity; conditions: plasma
Marmota monax [35] = assay: Cmax in woodchuck hepatitis virus-negative woodchucks assessed as 9-(beta-D-1,3-dioxolan-4-yl)guanine at 33.3 mg/kg iv followed by after 4 weeks washout period administered 33.3 mg/kg, po; format: ADME, organism-based; conditions: in vivo, 672 h; outline: as §2
Marmota monax [36] = assay: Cmax in woodchuck hepatitis virus-negative woodchucks assessed as 9-(beta-D-1,3-dioxolan-4-yl)guanine at 33.3 mg/kg, iv administered as single dose; format: ADME, organism-based; set-up: dose 33.3 mg/kg, route intravenous; conditions: in vivo; outline: as §2
[37] = AUC (0 to infinity) in orally dosed mouse; format: ADME, organism-based; set-up: route oral, time infinity; conditions: plasma, po
[38] = Oral bioavailability in mouse; format: ADME, organism-based; conditions: in vivo
Marmota monax [39] = assay: Terminal elimination half life in woodchuck hepatitis virus -negative woodchucks assessed as 9-(beta-D-1,3-dioxolan-4-yl)guanine at 33.3 mg/kg, iv administered as single dose followed by dose of 33.3 mg/kg, po after 4 weeks washout period; format: ADME, organism-based; conditions: in vivo, 672 h; outline: as §2
Marmota monax [40] = assay: AUC (0 to infinity) in woodchuck hepatitis virus-negative woodchucks assessed as 9-(beta-D-1,3-dioxolan-4-yl)guanine at 33.3 mg/kg, iv administered as single dose; format: ADME, organism-based, Plasma; set-up: time infinity, dose 33.3 mg/kg, route intravenous; conditions: in vivo; outline: as §2

Compound: Nc1ccn([C@H]2C[C@H](O)[C@@H](CO)O2)c(=O)n1 [DOXECITINE]
- Activity [1]: 2

Compound: Nc1ncc2ncn([C@H]3CO[C@@H](CO)O3)c2n1
- Activity [2]: inactive
- half-life [3]: 3 h
- Activity [4]: Dose-dependent effect
- Activity [5]: inactive
- Activity [6]: 0.7
- Activity [7]: inactive
- half-life [8]: 1.7 h
- Cmax [9]: 16.8 µM
- Activity (Marmota monax [10]): 211.5 IU/L
- half-life [11]: 0.5 h
- Activity [12]: Active
- Activity [13]: 1.9
- Cmax [14]: 112 µM
- Activity (Marmota monax [15]): Non-toxic
- %AUC (Rhesus monkey [16]): 75%
- fold change (FC) [17]: 1.4
- Activity (Marmota monax [18]): 9.5 IU/L
- Activity [19]: inactive
- Activity [20]: inactive
- Activity [21]: inactive
- AUC(0-inf) [22]: 203 µM·h
- AUC(0-inf) [23]: 49.4 µM·h
- Activity [24]: 0.4
- Activity [25]: inactive
- half-life [26]: 0.3 h

Compound: Nc1nc(N)c2ncn([C@H]3CO[C@@H](CO)O3)c2n1 [AMDOXOVIR]
- Activity (Duck hepatitis B virus [27]): Dose-dependent effect
- Activity (Duck hepatitis B virus [28]): 0.3
- Activity (Duck hepatitis B virus [29]): 0.9

Compound: CC(C)(C)C(=O)OCOP(=O)(COCCn1cnc2c(N)ncnc21)OCOC(=O)C(C)(C)C [ADEFOVIR DIPIVOXIL]
- Activity [30]: >2.5
- Activity [1]: 1.8

Compound: Nc1nc2c(ncn2[C@H]2CO[C@@H](CO)O2)c(=O)[nH]1
- beta t1/2 (Marmota monax [31]): 3.7 h
- AUC (Marmota monax [32]): 309.7 µM·h
- beta t1/2 (Mus musculus): 1 h
- beta t1/2 (Rhesus monkey [33]): 1.5 h
- AUC(0-inf) [34]: 818 µM·h
- Cmax (Marmota monax [35]): 20.3 µM
- Cmax (Marmota monax [36]): 24.6 µM
- AUC(0-inf) [37]: 930 µM·h
- bioavailability [38]: 114%
- beta t1/2 (Marmota monax [39]): 12.1 h
- AUC (Marmota monax [40]): 146.2 µM·h

Compound: C=C1[C@H](CO)[C@@H](O)C[C@@H]1n1cnc2c(=O)[nH]c(N)nc21.O [ENTECAVIR]
- Activity [1]: 7

Compound: Nc1ccn([C@@H]2CS[C@H](CO)O2)c(=O)n1 [LAMIVUDINE]
- Activity [1]: 2.5
